Reference: ChEMBL document CHEMBL4138319, “Discovery, Synthesis, Pharmacological Profiling, and Biological Characterization of Brintonamides A-E, Novel Dual Protease and GPCR Modulators from a Marine Cyanobacterium” (J Med Chem, 2018)
Calls of active or inactive are those of the source. The rule behind the calls is not given here. Square brackets hold non-standard residues; d marks the D form. Peptide text beside a SMILES is read from it. * marks the point of attachment. ξ: configuration not given here. X4 = CC[C@H](C)[C@@H](OC(=O)[C@H](Cc1ccccc1)N(C)C)C(=O)*; X3 = CC[C@H](C)[C@@H](OC(=O)/C=C\c1ccccc1)C(=O)*; X5 = CC[C@H](C)[C@@H](OC(=O)C#Cc1ccccc1)C(=O)*; X2 = CC[C@H](C)[C@@H](OC(=O)CCc1ccccc1)C(=O)*; Hmp(2R,3S) = CC[C@H](C)[C@@H](O)C(=O)O; dNMeF = CN[C@H](Cc1ccccc1)C(=O)O; NMeL = CN[C@@H](CC(C)C)C(=O)O; dHiv = CC(C)[C@@H](O)C(=O)O; ξD = NC(CC(=O)O)C(=O)O

Key:
[1] = target: T1, Kallikrein-7 (Homo sapiens, UniProt P49862); test: Inhibition of kallikrein 7 (unknown origin) by fluorescence assay
How it was run: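 Protease panel screen: 10-dose titrations, 3-fold serial dilution from 100 μM, singlet. Protease activity is followed as the time-course rise in fluorescence from a labeled peptide substrate, and the initial linear slope (signal/min) is analysed.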
Target sequence in this assay (P49862 whole entry): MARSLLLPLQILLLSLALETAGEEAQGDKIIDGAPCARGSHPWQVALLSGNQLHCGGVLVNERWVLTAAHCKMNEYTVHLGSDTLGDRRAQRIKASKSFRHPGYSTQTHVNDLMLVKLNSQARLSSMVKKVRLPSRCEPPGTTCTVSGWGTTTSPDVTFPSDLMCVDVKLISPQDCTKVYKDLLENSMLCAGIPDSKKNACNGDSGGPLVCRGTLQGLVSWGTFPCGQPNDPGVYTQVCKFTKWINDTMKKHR

[2] = target: T2, Caspase-14 (Homo sapiens, UniProt P31944); test: Inhibition of human caspase 14 using Ac-WEHD-AMC fluorogenic peptide as substrate by fluorescence assay
T2 sequence (P31944 whole entry): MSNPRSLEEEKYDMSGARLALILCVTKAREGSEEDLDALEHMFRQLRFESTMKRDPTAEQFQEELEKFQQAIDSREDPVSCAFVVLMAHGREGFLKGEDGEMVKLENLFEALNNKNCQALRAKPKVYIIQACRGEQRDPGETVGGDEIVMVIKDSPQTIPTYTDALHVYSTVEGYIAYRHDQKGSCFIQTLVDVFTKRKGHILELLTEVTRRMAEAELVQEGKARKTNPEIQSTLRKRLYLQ
How it was run: (§1)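 Activity followed as a time course of rising fluorescence from a fluorescently labelled peptide substrate. The initial linear slope (signal/min) was used.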

[3] = target: T3, Substance-K receptor (Homo sapiens, UniProt P21452); test: Antagonist activity at human TACR2 expressed in CHOK1 cells assessed as substance P-induced beta-arrestin recruitment pre-incubated for 30 mins before substance P stimulation for 90 or 180 mins by chemiluminescence method; assay type: functional, cell-based
T3 sequence (P21452 whole entry): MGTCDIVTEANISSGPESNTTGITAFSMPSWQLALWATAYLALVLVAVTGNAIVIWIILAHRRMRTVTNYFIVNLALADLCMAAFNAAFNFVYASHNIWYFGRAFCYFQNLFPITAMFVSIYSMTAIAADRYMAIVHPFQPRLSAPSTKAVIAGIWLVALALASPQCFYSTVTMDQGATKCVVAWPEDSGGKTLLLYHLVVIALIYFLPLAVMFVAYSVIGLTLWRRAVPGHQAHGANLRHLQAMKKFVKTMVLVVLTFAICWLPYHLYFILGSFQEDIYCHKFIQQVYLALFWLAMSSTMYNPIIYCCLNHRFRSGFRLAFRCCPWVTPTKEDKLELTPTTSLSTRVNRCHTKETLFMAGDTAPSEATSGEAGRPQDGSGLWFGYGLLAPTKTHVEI
How it was run: (§2)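 PathHunter β-arrestin complementation assay, antagonist mode. Cells co-express ProLink-tagged GPCR and enzyme-acceptor-tagged β-arrestin and are pre-incubated with sample for 30 min at 37 °C or room temperature. Dose-response: 10 points, 3-fold dilutions from 20 μM, in duplicate.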

[4] = target: T4, C-C chemokine receptor type 10 (Homo sapiens, UniProt P46092); test: Antagonist activity at human CCR10 expressed in human U2OS cells assessed as inhibition of CCL27-induced beta-arrestin recruitment pre-incubated for 30 mins before CCL27 stimulation for 90 or 180 mins by chemiluminescence method; assay type: functional, cell-based; how it was run: as §2
T4 sequence (P46092 whole entry): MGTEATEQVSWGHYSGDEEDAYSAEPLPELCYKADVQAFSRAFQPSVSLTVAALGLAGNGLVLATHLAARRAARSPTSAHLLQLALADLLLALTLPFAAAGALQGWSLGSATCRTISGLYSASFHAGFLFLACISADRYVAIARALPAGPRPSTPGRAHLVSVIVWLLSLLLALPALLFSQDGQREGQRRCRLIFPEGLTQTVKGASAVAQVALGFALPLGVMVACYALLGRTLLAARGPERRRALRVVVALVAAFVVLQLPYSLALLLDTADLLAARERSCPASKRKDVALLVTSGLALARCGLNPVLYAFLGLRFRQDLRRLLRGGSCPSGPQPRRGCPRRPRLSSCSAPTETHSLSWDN

[5] = target: Atypical chemokine receptor 3 (Homo sapiens, UniProt P25106); test: Agonist activity at human CXCR7 expressed in CHOK1 cells assessed as induction of beta-arrestin recruitment by chemiluminescence method; assay type: functional, cell-based
How it was run: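 PathHunter β-arrestin enzyme-fragment complementation assay in cells stably co-expressing ProLink-tagged GPCR and enzyme-acceptor-tagged β-arrestin. Sample is added to cells and incubated 90 or 180 min at 37 °C or room temperature, with 1% final vehicle. Detection reagent is added for 1 h at room temperature and chemiluminescence is read. % activity is taken relative to vehicle and maximal control ligand. Dose-response: 10 points, 3-fold dilutions from 20 μM, in duplicate.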

[6] = target: T1, Kallikrein-7; test: Inhibition of kallikrein 7 (unknown origin) using fluorescently labeled peptide substrate by fluorescence assay
How it was run: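 KLK7 follow-up: 10-dose titrations, 3-fold serial dilution from 100 μM, in duplicate, with gabexate mesylate as positive control. Fluorescence from the labeled peptide substrate is monitored over time, and the initial linear slope (signal/min) is used to derive IC50.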
Target sequence in this assay (P49862 30-253 limits assumed): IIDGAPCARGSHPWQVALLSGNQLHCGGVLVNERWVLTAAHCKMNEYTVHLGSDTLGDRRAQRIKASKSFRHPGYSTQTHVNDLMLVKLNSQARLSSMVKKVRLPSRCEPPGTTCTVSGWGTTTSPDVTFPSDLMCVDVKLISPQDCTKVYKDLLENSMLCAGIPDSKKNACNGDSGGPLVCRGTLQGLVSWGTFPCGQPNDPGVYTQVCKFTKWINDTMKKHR

[7] = system: MDA-MB-231; test: Antiproliferative activity against human MDA-MB-231 cells after 48 hrs by MTT assay; assay type: functional, cell-based
How it was run: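 MDA-MB-231 cells are grown in DMEM with 10% FBS and seeded at 10,000 cells/well for 24 h. Cells are then exposed to graded compound concentrations or DMSO for 48 h. Viability is measured by MTT.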

[8] = target: T5, Oxytocin receptor (Homo sapiens, UniProt P30559); test: Antagonist activity at human OXTR expressed in CHOK1 cells assessed as oxytocin-induced beta-arrestin recruitment pre-incubated for 30 mins before oxytocin stimulation for 90 or 180 mins by chemiluminescence method; assay type: functional, cell-based; how it was run: as §2
T5 sequence (P30559 whole entry): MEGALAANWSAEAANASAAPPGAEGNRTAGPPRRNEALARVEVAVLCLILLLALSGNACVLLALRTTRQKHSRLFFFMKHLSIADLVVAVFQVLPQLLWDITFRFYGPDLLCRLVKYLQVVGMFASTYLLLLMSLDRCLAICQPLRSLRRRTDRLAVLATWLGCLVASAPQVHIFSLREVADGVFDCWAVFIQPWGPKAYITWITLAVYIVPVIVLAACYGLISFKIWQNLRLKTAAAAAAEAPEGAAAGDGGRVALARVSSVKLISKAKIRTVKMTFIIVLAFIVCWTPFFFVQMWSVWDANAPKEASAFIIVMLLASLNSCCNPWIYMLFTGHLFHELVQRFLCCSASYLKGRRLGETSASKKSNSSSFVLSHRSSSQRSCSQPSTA

[9] = target: Somatostatin receptor type 3 (Homo sapiens, UniProt P32745); test: Antagonist activity at human SSTR3 expressed in HEK293 cells assessed as [Tyr1]-somatostatin 14-induced beta-arrestin recruitment pre-incubated for 30 mins before [Tyr1]-somatostatin 14 stimulation for 90 or 180 mins by chemiluminescence method; assay type: functional, cell-based; how it was run: as §2
[10] = system: MDA-MB-231; test: Antiproliferative activity against human MDA-MB-231 cells assessed as reduction in cell viability at 32 uM after 48 hrs by MTT assay; assay type: functional
How it was run: (§3)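 MDA-MB-231 cells seeded at 10,000 cells/well in DMEM with 10% FBS and left 24 h, then exposed to compound or DMSO solvent control for 48 h. Viability read by MTT, compared with solvent control.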

[11] = system: MDA-MB-231; test: Antiproliferative activity against human MDA-MB-231 cells assessed as reduction in cell viability at 100 uM after 48 hrs by MTT assay; assay type: functional; how it was run: as §3
[12] = target: T1, Kallikrein-7; test: Mixed type inhibition of kallikrein 7 (unknown origin) using fluorescently labeled peptide substrate by fluorescence assay based Michaelis-Menten kinetic plot analysis
Target sequence in this assay (P49862 30-253 limits assumed): as the sequence (P49862 30-253 limits assumed) above

[13] = system: MDA-MB-231; test: Antimigratory activity against human MDA-MB-231 cells at 10 uM after 48 hrs by transwell migration assay relative to control; assay type: functional
[14] = target: T6, Chymase (Homo sapiens, UniProt P23946); test: Inhibition of chymase (unknown origin) by fluorescence assay; how it was run: as §1
T6 sequence (P23946 whole entry): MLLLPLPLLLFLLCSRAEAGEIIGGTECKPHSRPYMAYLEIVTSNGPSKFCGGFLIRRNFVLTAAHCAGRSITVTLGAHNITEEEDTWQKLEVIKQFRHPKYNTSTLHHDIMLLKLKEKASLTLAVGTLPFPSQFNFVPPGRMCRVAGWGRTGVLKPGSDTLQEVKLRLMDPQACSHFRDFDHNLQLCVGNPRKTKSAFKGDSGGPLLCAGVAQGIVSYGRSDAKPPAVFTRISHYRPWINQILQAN

[15] = Inhibition of chymotrypsin (unknown origin) by fluorescence assay; set-up: species or system Homo sapiens
[16] = Homo sapiens, MDA-MB-231, 48 h, read-out: IC50

Chain of Somatostatin receptor type 3 (P32745 whole entry): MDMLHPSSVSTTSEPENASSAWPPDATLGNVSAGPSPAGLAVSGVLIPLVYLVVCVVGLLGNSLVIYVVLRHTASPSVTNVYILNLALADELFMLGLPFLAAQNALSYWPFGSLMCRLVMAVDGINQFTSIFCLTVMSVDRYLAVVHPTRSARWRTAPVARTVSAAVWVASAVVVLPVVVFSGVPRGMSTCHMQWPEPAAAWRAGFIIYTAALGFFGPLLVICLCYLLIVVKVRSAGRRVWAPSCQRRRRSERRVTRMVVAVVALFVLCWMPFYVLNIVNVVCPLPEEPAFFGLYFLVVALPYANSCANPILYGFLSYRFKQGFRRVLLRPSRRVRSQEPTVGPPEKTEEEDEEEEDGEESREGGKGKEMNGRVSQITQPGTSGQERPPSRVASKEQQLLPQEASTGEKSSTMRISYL
Chain of Atypical chemokine receptor 3 (P25106 whole entry, the tested form may be a part): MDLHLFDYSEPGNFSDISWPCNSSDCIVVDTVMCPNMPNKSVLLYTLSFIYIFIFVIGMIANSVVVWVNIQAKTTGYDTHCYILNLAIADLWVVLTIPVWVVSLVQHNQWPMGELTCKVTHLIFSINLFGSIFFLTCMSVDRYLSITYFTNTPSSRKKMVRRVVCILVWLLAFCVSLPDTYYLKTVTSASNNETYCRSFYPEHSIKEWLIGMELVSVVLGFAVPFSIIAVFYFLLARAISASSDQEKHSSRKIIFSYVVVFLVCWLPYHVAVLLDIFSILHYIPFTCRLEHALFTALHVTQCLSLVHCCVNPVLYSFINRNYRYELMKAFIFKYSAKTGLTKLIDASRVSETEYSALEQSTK

SMILES | IC50 [1] | IC50 [2] | IC50 [3] | IC50 [4] | EC50 [5] | inhibition [6] | IC50 ([7]; mda-mb-231) | IC50 [8] | IC50 [9] | Activity [10] | IC50 [7, 16] | Activity [11] | inhibition [12] | Activity [13] | IC50 [14] | IC50 [15]
CCOC(=O)c1ccc(OC(=O)CCCCCNC(=N)N)cc1 | 20.4 µM | – | – | – | – | – | – | – | – | – | – | – | – | – | – | –
CC[C@H](C)[C@H](N)C(=O)N[C@@H](CCC(=O)O)C(=O)N[C@H](C(=O)NC(C=O)CC(=O)O)[C@@H](C)O (some centres not stated) (H-IET[ξD]-aldehyde) | – | 7.28 µM | – | – | – | – | – | – | – | – | – | – | – | – | – | –
COC(=O)[C@@H]1CCCN1C(=O)[C@@H](Cc1ccccc1)N(C)C(=O)[C@H](C)NC(=O)[C@H](CC(C)C)N(C)C(=O)CNC(=O)[C@@H]1CCCN1C(=O)[C@H](O)C(C)C (H-[dHiv]PG[NMeL]A[dNMeF]P-OMe) | – | – | > 20 µM | > 20 µM | > 20 µM | Active | Not Active | > 20 µM | > 20 µM | – | – | – | – | – | – | –
CC[C@H](C)[C@@H](OC(=O)CCc1ccccc1)C(=O)N1CCC[C@H]1C(=O)NCC(=O)N(C)[C@@H](CC(C)C)C(=O)N[C@@H](C)C(=O)N(C)[C@H](Cc1ccccc1)C(=O)N1CCC[C@H]1C(=O)OC (X2-PG[NMeL]A[dNMeF]P-OMe) | – | – | 3.22 µM | 3.14 µM | 7.81 µM | Active | – | 5.32 µM | > 20 µM | 50% | – | – | – | – | – | –
CC[C@H](C)[C@@H](OC(=O)/C=C\c1ccccc1)C(=O)N1CCC[C@H]1C(=O)NCC(=O)N(C)[C@@H](CC(C)C)C(=O)N[C@@H](C)C(=O)N(C)[C@H](Cc1ccccc1)C(=O)N1CCC[C@H]1C(=O)OC (X3-PG[NMeL]A[dNMeF]P-OMe) | – | – | 4.61 µM | 2.71 µM | 5.92 µM | Active | – | 5.76 µM | > 20 µM | – | 14.9 µM | – | – | – | – | –
CC[C@H](C)[C@@H](OC(=O)[C@H](Cc1ccccc1)N(C)C)C(=O)N1CCC[C@H]1C(=O)NCC(=O)N(C)[C@@H](CC(C)C)C(=O)N[C@@H](C)C(=O)N(C)[C@H](Cc1ccccc1)C(=O)N1CCC[C@H]1C(=O)OC (X4-PG[NMeL]A[dNMeF]P-OMe) | – | – | 5.51 µM | > 20 µM | 10.5 µM | Active | – | > 20 µM | 6.11 µM | – | – | 50% | – | – | – | –
CC[C@H](C)[C@@H](OC(=O)C#Cc1ccccc1)C(=O)N1CCC[C@H]1C(=O)NCC(=O)N(C)[C@@H](CC(C)C)C(=O)N[C@@H](C)C(=O)N(C)[C@H](Cc1ccccc1)C(=O)N1CCC[C@H]1C(=O)OC (X5-PG[NMeL]A[dNMeF]P-OMe) | – | – | > 20 µM | > 20 µM | > 20 µM | Active | – | > 20 µM | > 20 µM | – | 60 µM | – | – | – | – | –
CC[C@H](C)[C@@H](O)C(=O)N1CCC[C@H]1C(=O)NCC(=O)N(C)[C@@H](CC(C)C)C(=O)N[C@@H](C)C(=O)N(C)[C@H](Cc1ccccc1)C(=O)N1CCC[C@H]1C(=O)OC ({Hmp(2R,3S)}-PG[NMeL]A[dNMeF]P-OMe) | 22.1 µM | 50.3 µM | > 20 µM | > 20 µM | > 20 µM | Active | Not Active | > 20 µM | > 20 µM | – | – | – | Active | inactive | 101 µM | 8.98 µM
CC(C)C[C@H](NC(=O)[C@@H](NC(=O)N[C@@H](Cc1ccccc1)C(=O)O)C1CCNC(=N)N1)C(=O)N[C@H](C=O)Cc1ccccc1 (some centres not stated) [CHYMOSTATIN] | – | – | – | – | – | – | – | – | – | – | – | – | – | – | 0.00936 µM | 0.00031 µM
